Screens (PubChem)
Rows were chosen to be rich in hits. Some 1.6% of all compounds tested hit in one or more screens of this group.
DNMT1 block = inhibitors of human DNMT1 | P26358 | DNMT1 molecular beacon, Hinp1I cleavage, fluorescence | inhibition (reported as % activation of signal), % at 10 µM | hit rate 0.83% among 360,000 | AID 588458; in the data active = inhibition above about 50%
Scp1 inh = inhibitors of human Scp-1 phosphatase. Recombinant Scp1, phosphopeptide, malachite green phosphate absorbance. inhibition, % at 20 µM. hit rate 0.88% among 340,000. AID 493091;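 active = inhibition above about 50% at 20 µM, limit read from the data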;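 also: plate controls were DMSO wells with enzyme for no effect and wells lacking enzyme for full effect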
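Assay system: SCP-1 catalytic fragment, aa 76-261 | Buffer or medium: Tris acetate buffer pH 5.5 with MgCl2 and Tween-20 | Compound: One concentration, 20 µM, with 1.0% DMSO | Also added: Phospho 17-mer peptide substrate | Signal: Absorbance at 630 nm | Incubation: 45 min enzyme reaction at room temperature | Measure: % inhibition of SCP-1 phosphate liberation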
LMPTP block = LMPTP (human) inhibition | P24666 | recombinant LMPTP-A, OMFP fluorogenic substrate, fluorescence intensity | inhibition, % at 20 µM | hit rate 0.22% among 360,000 | AID 651560;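 active = compounds that cut the enzyme signal by at least half of the control window in the single-dose screen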;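 also: plate controls were DMSO wells with enzyme plus substrate for no effect and substrate without enzyme for full effect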
Target sequence (P24666 whole entry, looked up): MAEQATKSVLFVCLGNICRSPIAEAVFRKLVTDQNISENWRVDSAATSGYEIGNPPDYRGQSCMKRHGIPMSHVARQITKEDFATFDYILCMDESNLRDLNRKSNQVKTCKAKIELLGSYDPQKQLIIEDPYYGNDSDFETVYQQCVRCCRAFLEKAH
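material = LMPTP-A | quantity = 0.625 nM enzyme | reagent = OMFP substrate, 400 µM final | buffer or medium = Bis-Tris pH 6.0, DTT, detergent | detection = endpoint fluorescence intensity from OMFP dephosphorylation | dosing = single 20 µM dose | read-out basis = % inhibition relative to no-enzyme and uninhibited control wells | control set = no-enzyme and uninhibited controls | timing = 50 min at room temperature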
SUMO1 PPI mod = SUMO1-SIM interaction modulation; P63165; SUMO1 binding to a labelled peptide, TR-FRET, 1 h; inhibition, % at 20 µM; hit rate 0.33% among 360,000; AID 602429; in the data active = inhibition above about 37%
STEP inh = blocks human striatal-enriched tyrosine phosphatase; hit rate 0.25% among 360,000; recombinant STEP, OMFP fluorogenic substrate, fluorescence; inhibition, % at 20 µM;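 active = inhibition at 20 µM, scaled per plate between control wells, above about 37%, limit read from the data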;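 also: 0% = DMSO with enzyme and substrate and 100% = substrate only without enzyme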
Target sequence (P54829 whole entry, looked up): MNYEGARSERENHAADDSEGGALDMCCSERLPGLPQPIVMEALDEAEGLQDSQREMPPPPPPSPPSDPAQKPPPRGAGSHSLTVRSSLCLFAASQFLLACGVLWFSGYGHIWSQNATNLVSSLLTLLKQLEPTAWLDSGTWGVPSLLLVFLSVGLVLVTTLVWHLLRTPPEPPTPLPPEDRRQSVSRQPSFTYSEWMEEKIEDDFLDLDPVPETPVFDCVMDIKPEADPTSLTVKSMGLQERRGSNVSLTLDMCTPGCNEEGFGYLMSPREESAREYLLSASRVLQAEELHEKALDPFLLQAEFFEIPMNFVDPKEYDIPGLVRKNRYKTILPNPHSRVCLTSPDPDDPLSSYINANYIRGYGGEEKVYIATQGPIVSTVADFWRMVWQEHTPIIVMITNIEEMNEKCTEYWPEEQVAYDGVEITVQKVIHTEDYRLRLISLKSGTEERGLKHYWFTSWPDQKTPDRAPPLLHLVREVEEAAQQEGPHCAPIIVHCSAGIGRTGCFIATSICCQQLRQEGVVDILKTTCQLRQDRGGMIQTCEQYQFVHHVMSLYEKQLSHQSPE
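System: STEP phosphatase, cell-free reaction; Buffer or medium: Bis-Tris pH 6.0 buffer with DTT, detergent; Incubation: 20 min at room temperature, dark; Measured by: fluorescence, 480/540 nm.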
F508del corr = correctors of CFTR F508del function in bronchial epithelial cells. CFBE cells, YFP halide quenching; stimulated with forskolin plus potentiator P3; % fluorescence drop versus neutral controls. activity (quench increase), % at 7.58 µM. hit rate 0.36% among 350,000;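 active = mean added fluorescence quench of at least 8% versus neutral control, with both replicates also reaching 8%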;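 also: cells transiently co-express mutant CFTR-F508del with the halide-sensitive YFP; corrector assay measuring rescue of mutant channel to the surface after 24 h compound exposure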
Scp-1 conf = confirmation of human Scp-1 phosphatase inhibitors. shares compounds with Scp1 inh. recombinant SCP-1 catalytic domain, phosphate release, malachite green absorbance. inhibition, % at 20 µM. hit rate 61% among 2,500. AID 540281;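 also: plate controls were DMSO with enzyme for no effect and buffer wells lacking enzyme for full effect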
Scp-1 MG ctr = interferes with malachite green readout, flagging false Scp-1 hits. shares compounds with Scp1 inh. Colorimetric interference counterscreen, malachite green absorbance 630 nm. apparent inhibition (interference), % at 20 µM. 2,500 tested, under 10 active. AID 540313;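 also: compounds added after enzyme reaction finished so only phosphate colour detection is probed; plate controls were DMSO wells with completed Scp-1 reaction for no effect and substrate wells lacking enzyme for full effect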
Scp-1 Tm shift = Scp-1 (human) binding by thermal shift | shares compounds with Scp1 inh | Recombinant SCP1, Sypro Orange thermal shift Tm | thermal shift relative to vanadate control, % at 40 µM | hit rate 25% among 1,500 | AID 540329;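 active = substances whose mean melting-temperature shift, as a percentage of the reference inhibitor's shift, reaches about 5.3%, limit read from the data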;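 also: 0% = Tm of DMSO wells and 100% = Tm with sodium orthovanadate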
Numbers without * were called inactive; nt = not tested or not shown; ! = not active in a repeat.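 The calls were made as follows, unless noted: active = inhibition of at least 30% at 20 µM; inactive = the rest.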

SMILES	DNMT1 block	Scp1 inh	LMPTP block	SUMO1 PPI mod	STEP inh	F508del corr	Scp-1 conf	Scp-1 MG ctr	Scp-1 Tm shift
O=C(Nc1cc(S(=O)(=O)Nc2ccc(Cl)cc2)ccc1O)c1ccc(S(=O)(=O)N2CCCCCC2)cc1	-0.5	80.6*	2.9	4.9	6.3	-1.4	76.7*	-15.1	9.9*
COc1ccc(/C=C2\SC(=S)N(CCC(=O)Nc3ccc(C(=O)O)cc3)C2=O)cc1	0.1	86.7*	89.9*	-19.5	94.9*	-1.0	68.9*	-13.6	20.8*
CO[C@@H]1CN(C)C(=O)c2cc(NS(=O)(=O)CC(F)(F)F)ccc2OC[C@H](C)N(Cc2cccnc2)C[C@H]1C	nt	nt	nt	nt	nt	-2.8	nt	nt	nt
CC(C)C(=O)Nc1ccc2c(c1)C(=O)N(C)[C@@H]1CC[C@@H](CC(=O)N[C@H](C)c3ccccc3)O[C@H]1CO2	nt	nt	nt	nt	nt	1.7	nt	nt	nt
CCC(=O)N1CC[C@@H]2[C@H](CO)Nc3ccc(C#Cc4cccc(OC)c4)cc3[C@@H]21	nt	nt	nt	nt	nt	-0.4	nt	nt	nt
COc1cc(/C=C2\C(=N)N3N=C(S(C)(=O)=O)SC3=NC2=O)cc(OC)c1OCCOc1ccc(C)cc1	-6.8	11.5	0.6	-5.2	2.4	-4.1	nt	nt	nt
O=C(Nc1nc2ccsc2c(=O)s1)c1ccc(F)cc1	12.0	95.7*	64.8*	0.9	97.6*	0.7	51.0*	-9.5	-6.4
COc1ccc(/C=C/C(=O)NC(=S)Nc2cc([N+](=O)[O-])ccc2O)cc1OC	-14.4	80.5*	56.1*	12.6	61.9*	-0.3	54.1*	-9.8	5.7*
CO[C@H]1CN(C)C(=O)c2ccc(NC(C)=O)cc2OC[C@H](C)N(Cc2cccnc2)C[C@@H]1C	nt	nt	nt	nt	nt	-1.5	nt	nt	nt
O=C(NCCc1ccccn1)C1CC(=O)N(Cc2ccccc2Cl)C1 (stereo not drawn)	-4.1	-7.0	-0.4	2.1	-0.2	nt	-25.0	-15.0	nt
Cc1ccc(-c2cc(C(=O)Nc3cccnc3)c3ccccc3n2)o1	50.5*	60.1*	2.2	0.4	1.3	-3.1	57.4*	-1.0	5.7*
C[C@@H]1CN([C@H](C)CO)C(=O)c2cc(NC(=O)NC3CCCCC3)ccc2O[C@H]1CN(C)Cc1ccc2c(c1)OCO2	nt	nt	nt	nt	nt	0.9	nt	nt	nt
Cc1nn(CC(=O)Nc2ccccc2)c(=O)c2ccccc12	3.3	69.9*	-1.4	-1.1	-11.9	nt	-3.5	-5.2	nt
O=C(Nc1ccccc1F)c1cc(-c2ccco2)nc2ccccc12	40.2	68.4*	6.4	-0.3	16.7	1.4	51.0*	-17.5	-6.3
C[n+]1ccccc1/C=N/O	0.5	51.9*!	-2.7	-5.1	1.3	-2.4	4.2	-15.3	nt
COC(=O)[C@]1(Cc2ccccc2)N[C@H](c2ccc(-c3cccc(Cl)c3)c(OC)c2)[C@@H]2C(=O)N(C)C(=O)[C@@H]21	-17.6	-0.3	4.2	-15.8	3.9	0.7	nt	nt	nt
Nc1c(C(=O)OCC2CCCO2)c2nc3ccccc3nc2n1-c1ccc2c(c1)OCCO2 (stereo not drawn)	nt	1.0	nt	nt	nt	nt	nt	nt	nt
O=C(Nc1cccc(-c2nc3ccccc3s2)c1)c1cccs1	-12.9	-7.0	4.1	-0.5	-2.1	nt	nt	nt	nt
COc1ccccc1NC(=O)/C(N=Nc1ccc(C)c(S(=O)(=O)Nc2ccccc2Cl)c1)=C(\C)O	-6.2	50.2*	0.6	2.3	0.3	6.8	-25.2	-28.3	nt
C[C@H](CO)N1C[C@H](C)[C@H](CN(C)C(=O)Nc2ccccc2F)OCc2cn(nn2)CCCC1=O	nt	nt	nt	nt	nt	-0.4	nt	nt	nt
Cn1c(SCC(=O)N/N=C/C=C/c2ccco2)nc2ccccc21	57.0*	73.3*	28.1	-1.3	-0.6	nt	62.3*	-8.7	0.8
C/C(=N\NC(=O)c1ccc([N+](=O)[O-])cc1)c1c(O)cc(C)oc1=O	1.3	-6.0	-1.4	-6.7	-4.9	2.4	nt	nt	nt
CO[C@@H](CN(C)C(=O)c1ccccc1F)[C@H](C)CN([C@H](C)CO)S(=O)(=O)c1ccccc1	nt	nt	nt	nt	nt	3.3	nt	nt	nt
CSc1nc(N)nc2c1ncn2C1OC(CO)C(O)C1O (stereo not drawn)	3.2	-5.0	-1.0	0.2	-3.3	-1.0	-11.1	-15.3	nt
COC(=O)Cn1c(=O)c2c(n(Cc3ccccc3)c1=O)N/C(=C/c1ccc(Br)cc1)C2=O	-2.8	107.2*	2.3	-1.1	13.7	-1.2	56.5*	-14.5	11.9*
SMILES	DNMT1 block	Scp1 inh	LMPTP block	SUMO1 PPI mod	STEP inh	F508del corr	Scp-1 conf	Scp-1 MG ctr	Scp-1 Tm shift
COc1cc(/C=C2\C(=N)N3N=C(S(C)(=O)=O)SC3=NC2=O)ccc1OCCOc1ccc(C)cc1	-4.7	67.1*	6.6	5.7	8.6	0.6	36.3*	-15.9	9.7*
Cn1cnc(S(=O)(=O)N2CC[C@@H]3[C@H](CO)Nc4ccc(-c5ccccc5)cc4[C@@H]32)c1	nt	nt	nt	nt	nt	6.3	nt	nt	nt
Cc1ccc(CC(=O)N/N=C/c2ccc(OC(=O)c3ccc([N+](=O)[O-])cc3)cc2)cc1	41.0	61.0*	14.8	-5.6	3.0	nt	41.8*	-6.5	-4.1
C[N+]1=C(/C=C/Nc2ccccc2Cl)C(C)(C)c2ccccc21	0.3	99.1*	0.0	-6.0	1.1	nt	78.8*	-15.3	-12.3
CCCCc1ccc(S(=O)(=O)Nc2cc(C)on2)cc1	0.5	69.5*	-1.0	-4.5	2.3	nt	-19.1	-20.8	nt
O=C(OCc1nnc(-c2ccccc2)o1)c1ccc(S(=O)(=O)NCc2ccco2)cc1	19.2	52.7*	2.0	-0.5	-0.7	nt	67.8*	-10.7	4.6
COc1cc(NC(=S)N2CCCC(CO)C2)cc(OC)c1 (stereo not drawn)	5.1	70.1*	0.8	-0.8	15.3	2.1	-8.1	-5.2	nt
CCOC(=O)c1cccnc1SCC(=O)Nc1ccc(C)cc1	-0.9	10.7	0.2	5.6	2.8	-4.0	nt	nt	nt
O=C(O)c1cc(S(=O)(=O)NCCN2CCNC2=O)ccc1O	-0.6	-4.0	-5.1	2.6	-2.4	-0.6	nt	nt	nt
NC(=O)NC(=O)CC1S/C(=N/N=C2\CSC(=O)N2)NC1=O (stereo not drawn)	4.6	-6.5	-1.9	2.9	-2.4	-0.9	nt	nt	nt
CCCN1C[C@H](C)[C@@H](OC)CN(C)C(=O)c2cc(NC(=O)C3CCC3)ccc2OC[C@H]1C	nt	nt	nt	nt	nt	3.0	nt	nt	nt
O=C(O)C1(S(=O)(=O)CCC(F)=C(F)F)CC1	1.0	98.0*	-1.1	-6.2	0.0	-2.0	-5.9	-6.5	nt
COCCSc1ccccc1C(=O)Nc1ccc([N+](=O)[O-])cc1OC	-4.5	-5.5	-0.7	-17.8	2.4	1.4	nt	nt	nt
